In ChEMBL document CHEMBL1914456, “Design, synthesis and biological evaluation of mannosyl triazoles as FimH antagonists” (Bioorg Med Chem, 2011):
Values after ≈ are worked out from the molar mass of the structure shown.

How the values were obtained:
[1] = Octanol-phosphate buffer distribution coefficient, log D of the compound at pH 7.4 after 2 hrs by shake flask method using LC-MS analysis; type: physicochemical
Method in brief: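 Miniaturized shake flask. Phosphate buffer (0.1 M, pH 7.4) and 1-octanol mutually saturated. Analyte at 1 µM in buffer, overlaid with octanol at two volume ratios chosen by ALOGPS-predicted logP, three determinations per ratio.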

[2] = Thermodynamic solubility of the compound at pH 6.5 after 24 hrs by shake flask method using LC-MS analysis; type: physicochemical; conditions: buffer, read-out: Therm_solubility
Method in brief: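 1 mg solid shaken in 250 µL 50 mM phosphate buffer, pH 6.5: sonicated 15 min, shaken at 600 rpm and 25 °C for 2 h, then left 24 h. pH measured, then filtered by centrifugation. Filtrate diluted and quantified by LC-MS against a six-point calibration from 0.1 to 10 µg/mL.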

[3] = Permeability of the compound assessed as membrane retention at pH 5 to 7.4 after 16 hrs by PAMPA assay; type: ADME; conditions: pH 5, 16 h
Method in brief: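 PAMPA sandwich: donor wells with compound solution, acceptor filter impregnated with GIT-0 lipid and filled with acceptor sink buffer. Incubated undisturbed for 16 h. Donor and acceptor samples quantified by UV spectroscopy and LC-MS; log Pe and membrane retention calculated from these.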

[4] = target: Type 1 fimbrin D-mannose specific adhesin (Escherichia coli K-12) (UniProt P08191); assay: Ratio of compound IC50 to n-heptyl alpha-D-mannopyranoside IC50 for Escherichia coli recombinant C-terminal 6His-tagged FimH-CRD with a C-terminal thrombin cleavage site expressed in Escherichia coli HM125 assessed as inhibition of streptavidin-horseradish peroxidase conjugated TM-PAA polymer binding after 3 hrs by spectrophotometry
Method in brief: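 FimH-CRD-Th-6His from E. coli HM125, purified on Ni-NTA, coated at 10 µg/mL in assay buffer (20 mM HEPES, 150 mM NaCl, 1 mM CaCl2, pH 7.4) overnight at 4 °C. Wells blocked with 3% BSA for 2 h at 4 °C. Four-fold serial dilutions of compound in buffer with 5% DMSO were added with streptavidin-peroxidase-coupled TM-PAA polymer (0.5 µg/mL). Plates were incubated 3 h at 25 °C, 350 rpm. ABTS was developed 4 min, stopped with 2% oxalic acid, and read at 415 nm. Each compound was run in duplicate and repeated at least twice. IC50 is the concentration that halves maximal specific TM-PAA binding. rIC50 is compound IC50 divided by the IC50 of n-heptyl α-D-mannopyranoside run on the same plate.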

[5] = target: Type 1 fimbrin D-mannose specific adhesin (Escherichia coli K-12, UniProt P08191); assay: Antagonist activity at Escherichia coli recombinant C-terminal 6His-tagged FimH-CRD with a C-terminal thrombin cleavage site expressed in Escherichia coli HM125 assessed as inhibition of streptavidin-horseradish peroxidase conjugated TM-PAA polymer binding after 3 hrs by spectrophotometry
Method in brief: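 Plates coated overnight at 4 °C with 10 µg/mL FimH-CRD-Th-6His in 20 mM HEPES, 150 mM NaCl, 1 mM CaCl2, pH 7.4, then blocked with 3% BSA for 2 h at 4 °C. Fourfold serial dilutions in buffer with 5% DMSO plus 0.5 µg/mL streptavidin-peroxidase TM-PAA polymer, 3 h at 25 °C. ABTS for 4 min, stopped with oxalic acid, OD 415 nm. Duplicates, repeated at least twice; n-heptyl α-D-mannoside on each plate; IC50 from curve fit.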

[6] = Antagonist activity at Escherichia coli […] FimH assessed as disaggregation of microorganism from guinea pig erythrocytes measured for 1400 secs by aggregometry; type: functional
Method in brief: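 E. coli UTI89 and guinea pig erythrocytes (separated on Histopaque), each adjusted to OD600 of 4 (1.9 × 10⁸ CFU/mL and 2.2 × 10⁶ cells/mL). Aggregation read as optical density at 740 nm, 37 °C, stirring at 1000 rpm. Instrument calibrated with protein-poor plasma in PBS as 100% and protein-rich plasma with erythrocytes as 0%. Triplicates; IC50 from area under the disaggregation curve.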

Sequence of Type 1 fimbrin D-mannose specific adhesin (Escherichia coli K-12) (P08191 whole entry): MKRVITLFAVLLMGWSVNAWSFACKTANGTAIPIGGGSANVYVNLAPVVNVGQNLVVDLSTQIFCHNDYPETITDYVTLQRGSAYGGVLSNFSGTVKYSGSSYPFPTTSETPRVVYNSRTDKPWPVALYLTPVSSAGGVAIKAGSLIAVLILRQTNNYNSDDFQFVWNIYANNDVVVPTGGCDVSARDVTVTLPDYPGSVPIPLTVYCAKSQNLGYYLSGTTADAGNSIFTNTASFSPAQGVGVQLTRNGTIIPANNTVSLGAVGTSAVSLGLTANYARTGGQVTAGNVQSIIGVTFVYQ
Sequence of Type 1 fimbrin D-mannose specific adhesin (P08191 whole entry): as above

Row | Structure (SMILES) | logD at 2 h [1] | solubility thermodynamic at 24 h [2] [µg/mL] | R% [3] | Ratio IC50 [4] | IC50 [5] [nM] | IC50 [6]
1 | OC[C@H]1O[C@H](OCc2cn(Cc3ccccc3)nn2)[C@@H](O)[C@@H](O)[C@@H]1O | -0.33 | > 3000 | 3% | 10.2 | 667 | –
2 | COc1cccc(Cn2cc(CO[C@H]3O[C@H](CO)[C@@H](O)[C@H](O)[C@@H]3O)nn2)c1 | -0.38 | > 3000 | 4% | 6.9 | 452 | –
3 | OC[C@H]1O[C@H](OCc2cn(-c3ccc(F)cc3)nn2)[C@@H](O)[C@@H](O)[C@@H]1O | -0.15 | > 3000 | 4.6% | 11.9 | 778 | –
4 | OC[C@H]1O[C@H](n2cc(-c3cccnc3)nn2)[C@@H](O)[C@@H](O)[C@@H]1O | -1.04 | 1380 (≈ 4.47 mM) | 10.3% | 3.3 | 216 | –
5 | Cc1ccc(-c2cn(C[C@H]3O[C@H](CO)[C@@H](O)[C@H](O)[C@@H]3O)nn2)cc1 | 0.23 | 1490 (≈ 4.44 mM) | 6.3% | 8.6 | 565 | –
6 | OC[C@H]1O[C@H](Cn2cc(-c3ccc(C(F)(F)F)cc3)nn2)[C@@H](O)[C@@H](O)[C@@H]1O | 1.07 | 525 (≈ 1.35 mM) | impermeable | 3 | 194 | Not Active
7 | O=C([O-])c1ccc(-n2cc(CO[C@H]3O[C@H](CO)[C@@H](O)[C@H](O)[C@@H]3O)nn2)cc1.[Na+] | – | > 3000 | – | 3.2 | 207 | –
8 | OC[C@H]1O[C@H](Cn2cc(-c3ccccc3)nn2)[C@@H](O)[C@@H](O)[C@@H]1O | -0.36 | > 3000 | 7.8% | 8.5 | 560 | –
9 | O=[N+]([O-])c1ccc(-n2cc(CCO[C@H]3O[C@H](CO)[C@@H](O)[C@H](O)[C@@H]3O)nn2)cc1 | -0.3 | > 3000 | 2.9% | 1.7 | 112 | –
10 | OC[C@H]1O[C@H](OCc2cn(-c3ccncc3)nn2)[C@@H](O)[C@@H](O)[C@@H]1O | 0.24 | > 3000 | 9.2% | 1.1 | 70 | Not Active
11 | COc1ccc(Cn2cc(CO[C@H]3O[C@H](CO)[C@@H](O)[C@H](O)[C@@H]3O)nn2)cc1 | -0.4 | > 3000 | 3.1% | 7.8 | 511 | –
12 | COc1cccc(Cn2cc(CCO[C@H]3O[C@H](CO)[C@@H](O)[C@H](O)[C@@H]3O)nn2)c1 | < -1 | > 3000 | 11.8% | 3.5 | 229 | –
13 | OC[C@H]1O[C@H](Cn2cc(COc3ccccc3)nn2)[C@@H](O)[C@@H](O)[C@@H]1O | -0.83 | – | impermeable | 5 | 327 | –
14 | O=C([O-])c1cncc(-n2cc(CO[C@H]3O[C@H](CO)[C@@H](O)[C@H](O)[C@@H]3O)nn2)c1.[Na+] | – | > 3000 | – | 2.6 | 169 | –
15 | OC[C@H]1O[C@H](OCc2cn(-c3cccc(F)c3)nn2)[C@@H](O)[C@@H](O)[C@@H]1O | 0.18 | > 3000 | 5.4% | 5.3 | 348 | –
16 | OC[C@H]1O[C@H](n2cc(-c3cccc(Cl)c3)nn2)[C@@H](O)[C@@H](O)[C@@H]1O | 1.22 | 705 (≈ 2.06 mM) | 13.2% | 5.1 | 331 | –
17 | OC[C@H]1O[C@H](Cn2cc(-c3cccnc3)nn2)[C@@H](O)[C@@H](O)[C@@H]1O | < -1.5 | 1880 (≈ 5.82 mM) | impermeable | 5.1 | 333 | Not Active
18 | CO[C@H]1O[C@H](CO)[C@@H](O)[C@H](O)[C@@H]1O | – | – | – | 29 | 1900 | –
19 | OC[C@H]1O[C@H](OCc2cn(C34CC5CC(CC(C5)C3)C4)nn2)[C@@H](O)[C@@H](O)[C@@H]1O | 0.07 | > 3000 | 9.8% | 2.1 | 135 | –
20 | O=[N+]([O-])c1ccc(-n2cc(CO[C@H]3O[C@H](CO)[C@@H](O)[C@H](O)[C@@H]3O)nn2)cc1 | -0.16 | 2600 (≈ 6.8 mM) | 4.9% | 6.1 | – | –
21 | OC[C@H]1O[C@H](n2cc(-c3ccccc3)nn2)[C@@H](O)[C@@H](O)[C@@H]1O | 0.21 | > 3000 | 6.4% | 3.8 | – | –
22 | O=C([O-])c1cccc(-n2cc(CO[C@H]3O[C@H](CO)[C@@H](O)[C@H](O)[C@@H]3O)nn2)c1.[Na+] | – | > 3000 | – | 4.5 | 296 | –
23 | COc1ccc(-n2cc(CO[C@H]3O[C@H](CO)[C@@H](O)[C@H](O)[C@@H]3O)nn2)cc1 | -0.05 | 2600 (≈ 7.08 mM) | 7.9% | 2.5 | 161 | –
24 | OC[C@H]1O[C@H](Cn2cc(-c3cccc(Cl)c3)nn2)[C@@H](O)[C@@H](O)[C@@H]1O | 0.68 | > 3000 | impermeable | 9.7 | 639 | –
25 | OC[C@H]1O[C@H](n2cc(COc3ccccc3)nn2)[C@@H](O)[C@@H](O)[C@@H]1O | -0.18 | > 3000 | 5.5% | 7.5 | 493 | –
